pEC50, pIC50: −log10 of the molar value.
What was measured:
in vitro = settings: human, liver microsomes
Cytochrome P450 2C9 = Cytochrome P450 2C9 (Homo sapiens, UniProt P11712); experiment: Inhibition of CYP2C9 in human liver microsomes using tolbutamide as substrate after 20 mins by LC-MS analysis
Cytochrome P450 2C19 = Cytochrome P450 2C19 (Homo sapiens, UniProt P33261); experiment: Inhibition of CYP2C19 in human liver microsomes using (S)-mephenytoin as substrate after 40 mins by LC-MS analysis
Sequence of Cytochrome P450 2C19 (P33261 whole entry): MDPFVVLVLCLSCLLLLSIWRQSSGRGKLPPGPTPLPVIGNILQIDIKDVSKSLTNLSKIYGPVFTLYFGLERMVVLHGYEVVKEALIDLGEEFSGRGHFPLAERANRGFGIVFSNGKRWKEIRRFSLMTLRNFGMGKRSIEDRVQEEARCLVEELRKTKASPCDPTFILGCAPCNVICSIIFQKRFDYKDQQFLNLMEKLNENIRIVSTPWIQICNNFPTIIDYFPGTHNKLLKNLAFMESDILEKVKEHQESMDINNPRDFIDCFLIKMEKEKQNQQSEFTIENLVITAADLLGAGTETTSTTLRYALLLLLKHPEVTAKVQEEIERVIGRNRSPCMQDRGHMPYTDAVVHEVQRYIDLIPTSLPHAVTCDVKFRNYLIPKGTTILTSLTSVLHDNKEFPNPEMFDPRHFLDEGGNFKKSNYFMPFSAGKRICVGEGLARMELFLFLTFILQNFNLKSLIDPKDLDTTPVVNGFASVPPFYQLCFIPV

Cytochrome P450 2D6 = Cytochrome P450 2D6 (Homo sapiens, UniProt P10635); experiment: Inhibition of CYP2D6 in human liver microsomes using dextromethorphan as substrate after 10 mins by LC-MS analysis
Sequence of Cytochrome P450 2D6 (P10635 whole entry): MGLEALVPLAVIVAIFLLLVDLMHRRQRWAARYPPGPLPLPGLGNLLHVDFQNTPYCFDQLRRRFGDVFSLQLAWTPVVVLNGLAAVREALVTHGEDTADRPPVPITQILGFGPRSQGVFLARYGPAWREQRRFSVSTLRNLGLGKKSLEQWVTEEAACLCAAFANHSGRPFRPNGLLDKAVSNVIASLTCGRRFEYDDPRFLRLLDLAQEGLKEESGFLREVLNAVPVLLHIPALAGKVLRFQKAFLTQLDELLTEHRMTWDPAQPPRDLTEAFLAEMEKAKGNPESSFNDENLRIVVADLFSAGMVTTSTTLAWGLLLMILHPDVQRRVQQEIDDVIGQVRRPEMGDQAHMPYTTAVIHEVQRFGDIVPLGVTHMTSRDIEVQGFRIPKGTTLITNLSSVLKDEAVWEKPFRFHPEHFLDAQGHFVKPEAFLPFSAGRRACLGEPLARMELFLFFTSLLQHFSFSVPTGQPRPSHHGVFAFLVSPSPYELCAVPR

Left cardiac atrium [1] = experiment: Negative inotropic activity in potassium depolarized guinea pig left atrium assessed as reduction in developed tension at 10^-6 M after 30 mins; type: functional, Cavia porcellus; set-up: scale not given: the % may be the effect or the level left
Liver microsome = experiment: Stability in human liver microsomes at 1 uM after 2 to 60 mins by LC-MS analysis in absence of NADPH
Left cardiac atrium [2] = experiment: Negative inotropic activity in potassium depolarized guinea pig left atrium assessed as reduction in developed tension after 30 mins; type: functional; settings: Cavia porcellus, 0.5 h
Outline: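 Guinea pig left atria electrically driven at 1 Hz. EC50 taken from log concentration−response curves by Litchfield and Wilcoxon probit analysis, n = 6−7. Not calculated when the maximum effect was below 50%.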

Right cardiac atrium = experiment: Negative chronotropic activity in potassium depolarized guinea pig right atrium assessed as reduction in atrial rate at 50 uM after 30 mins; type: functional, Cavia porcellus; set-up: scale not given: the % may be the effect or the level left
[3] = Half life in human liver microsomes assessed as CYP-mediated compound degradation at 1 uM by LC-MS analysis
Aorta [4] = experiment: Vasorelaxant activity in potassium depolarized guinea pig aorta assessed as inhibition of calcium-induced contraction at 10^-4 M after 30 mins; type: functional, Cavia porcellus; set-up: scale not given: the % may be the effect or the level left
Outline: (§1)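 Guinea pig aortic strips depolarized with K+ (80 mM). Calcium-induced contraction measured; inhibition expressed as percent change from control, n = 3−5.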

[5] = Relaxant activity in potassium depolarized guinea pig ileum longitudinal smooth muscle assessed as inhibition of calcium-induced contraction at 0.05 uM after 30 mins; type: functional, Cavia porcellus; set-up: scale not given: the % may be the effect or the level left
[6] = Relaxant activity in potassium depolarized guinea pig ileum longitudinal smooth muscle assessed as inhibition of calcium-induced contraction after 30 mins; type: functional, tissue-based; settings: Cavia porcellus, 0.5 h
Cytochrome P450 1A2 = target: T1, Cytochrome P450 1A2 (Homo sapiens, UniProt P05177); experiment: Inhibition of CYP1A2 in human liver microsomes using phenacetin as substrate after 30 mins by LC-MS analysis
T1 sequence (P05177 whole entry): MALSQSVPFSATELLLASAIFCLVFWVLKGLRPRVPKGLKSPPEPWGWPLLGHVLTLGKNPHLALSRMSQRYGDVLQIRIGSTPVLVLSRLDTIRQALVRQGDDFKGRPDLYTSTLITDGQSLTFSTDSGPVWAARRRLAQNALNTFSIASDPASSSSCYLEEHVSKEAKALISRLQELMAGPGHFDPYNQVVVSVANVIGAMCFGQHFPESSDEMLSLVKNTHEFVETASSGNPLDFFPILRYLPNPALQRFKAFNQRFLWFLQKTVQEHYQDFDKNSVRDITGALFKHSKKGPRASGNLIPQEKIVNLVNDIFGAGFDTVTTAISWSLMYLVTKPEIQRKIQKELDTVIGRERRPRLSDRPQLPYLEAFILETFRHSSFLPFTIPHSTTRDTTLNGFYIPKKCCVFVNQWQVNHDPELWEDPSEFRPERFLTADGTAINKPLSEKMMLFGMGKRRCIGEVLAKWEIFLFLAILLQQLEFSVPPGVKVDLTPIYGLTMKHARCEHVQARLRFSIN

[7] = Relaxant activity in potassium depolarized guinea pig ileum longitudinal smooth muscle assessed as inhibition of calcium-induced contraction at 10^-5 M after 30 mins; type: functional, Cavia porcellus; set-up: scale not given: the % may be the effect or the level left
Left cardiac atrium [8] = experiment: Negative inotropic activity in potassium depolarized guinea pig left atrium assessed as reduction in developed tension at 5 uM after 30 mins; type: functional, Cavia porcellus; set-up: scale not given: the % may be the effect or the level left
Left cardiac atrium [9] = experiment: Potency index, ratio of diltiazem EC50 to compound EC50 for negative inotropic activity against potassium depolarized guinea pig left atrium
Left cardiac atrium [10] = experiment: Negative inotropic activity in potassium depolarized guinea pig left atrium assessed as reduction in developed tension at 10^-5 M after 30 mins; type: functional, Cavia porcellus; set-up: scale not given: the % may be the effect or the level left
Aorta [11] = experiment: Vasorelaxant activity in potassium depolarized guinea pig aorta assessed as inhibition of calcium-induced contraction at 50 uM after 30 mins; type: functional, Cavia porcellus; set-up: scale not given: the % may be the effect or the level left
Outline: as §1

Sequence of Cytochrome P450 2C9 (P11712 whole entry): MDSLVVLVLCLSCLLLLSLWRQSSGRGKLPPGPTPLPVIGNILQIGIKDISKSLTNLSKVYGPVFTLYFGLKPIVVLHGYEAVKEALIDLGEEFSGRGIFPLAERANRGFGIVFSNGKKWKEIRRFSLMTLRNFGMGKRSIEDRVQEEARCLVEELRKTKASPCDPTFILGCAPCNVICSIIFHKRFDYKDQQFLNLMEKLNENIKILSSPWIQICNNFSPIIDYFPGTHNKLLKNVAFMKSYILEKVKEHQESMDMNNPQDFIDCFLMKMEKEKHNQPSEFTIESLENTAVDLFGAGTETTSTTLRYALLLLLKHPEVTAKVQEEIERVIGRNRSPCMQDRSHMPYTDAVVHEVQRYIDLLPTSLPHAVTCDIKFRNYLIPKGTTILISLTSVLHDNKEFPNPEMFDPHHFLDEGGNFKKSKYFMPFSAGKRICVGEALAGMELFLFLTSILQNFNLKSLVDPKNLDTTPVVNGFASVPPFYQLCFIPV

microsomal CLint at 1 µM (in vitro) [µL/min/mg]	pIC50 (Cytochrome P450 2C9)	pIC50 (Cytochrome P450 2C19)	pIC50 (Cytochrome P450 2D6)	Stability (Liver microsome)	pEC50 (Left cardiac atrium [2])	half-life at 1 µM [3] [min]	pIC50 [6]	pIC50 (Cytochrome P450 1A2)	SMILES	Activity (Left cardiac atrium [1]) [%]	Activity (Right cardiac atrium) [%]	Activity (Aorta [4]) [%]	Activity [5] [%]	Activity [7] [%]	Activity (Left cardiac atrium [8]) [%]	Ratio EC50 (Left cardiac atrium [9])	Activity (Left cardiac atrium [10]) [%]	Activity (Aorta [11]) [%]
278	4.87	5.60	4.90	Stable	7.66	6	7.77	5.28	CCOC1(c2ccc(OC)cc2)SC=C(C)n2c1noc2=O (stereo not drawn)	76	3	29	86	–	–	–	–	–
–	–	–	–	–	7.42	–	–	–	CCOC1(c2cccc(OC)c2)SC=C(C)n2c1noc2=O (stereo not drawn)	–	2	31	–	43	71	–	–	–
–	–	–	–	–	6.64	–	–	–	CC1=CSC(O)(c2ccccc2)c2noc(=O)n21 (stereo not drawn)	–	14	–	–	–	–	3.4	95	4

Reference: ChEMBL document CHEMBL3817843, “Understanding Oxadiazolothiazinone Biological Properties: Negative Inotropic Activity versus Cytochrome P450-Mediated Metabolism” (J Med Chem, 2016)
